Test results published in ChEMBL document CHEMBL1629686, “Substrate selectivity and a novel role in inhibitor discrimination by residue 237 in the KPC-2 beta-lactamase” (Antimicrob Agents Chemother, 2010).
Values after ≈ are worked out from the molar mass of the structure shown.

Legend:
Format in all cases: functional
Escherichia coli [1] = assay: Antimicrobial activity against Escherichia coli DH10B harboring beta-lactamase KPC-2 T237D mutant by agar dilution method; details: K-12 DH10B
Procedure, shortened: (§1)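 LB agar dilution MICs followed CLSI criteria, with inocula applied by Steers replicator. […] Piperacillin-tazobactam was tested at an 8:1 ratio. Wild-type and mutant blaKPC-2 were carried on pBC SK(+), or wild type on pBR322-catI, in E. coli DH10B.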

Escherichia coli [2] = assay: Antimicrobial activity against Escherichia coli DH10B harboring beta-lactamase KPC-2 T237V mutant by agar dilution method; details: K-12 DH10B; procedure, shortened: as §1
Escherichia coli [3] = assay: Antimicrobial activity against Escherichia coli DH10B harboring beta-lactamase KPC-2 T237P mutant by agar dilution method; details: K-12 DH10B; procedure, shortened: as §1
Escherichia coli [4] = assay: Antimicrobial activity against Escherichia coli DH10B harboring beta-lactamase KPC-2 T237H mutant by agar dilution method; details: K-12 DH10B; procedure, shortened: as §1
Escherichia coli [5] = assay: Antimicrobial activity against Escherichia coli DH10B harboring beta-lactamase KPC-2 T237W mutant by agar dilution method; details: K-12 DH10B; procedure, shortened: as §1
Escherichia coli [6] = assay: Antimicrobial activity against Escherichia coli DH10B harboring beta-lactamase KPC-2 T237F mutant by agar dilution method; details: K-12 DH10B; procedure, shortened: as §1
Escherichia coli [7] = assay: Antimicrobial activity against Escherichia coli DH10B harboring beta-lactamase KPC-2 T237I mutant by agar dilution method; details: K-12 DH10B; procedure, shortened: as §1
Escherichia coli [8] = assay: Antimicrobial activity against Escherichia coli DH10B harboring beta-lactamase KPC-2 T237K mutant by agar dilution method in presence of beta-lactamase inhibitor Tazobactam; details: K-12 DH10B
Procedure, shortened: (§2)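 LB agar dilution MICs by CLSI criteria, inoculated with a Steers replicator. […] Strains were E. coli DH10B with or without pBC SK(+) carrying wild-type blaKPC-2 or a position 237 variant.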

Escherichia coli [9] = assay: Antimicrobial activity against Escherichia coli DH10B harboring beta-lactamase KPC-2 T237S mutant by agar dilution method; details: K-12 DH10B; procedure, shortened: as §1
Klebsiella pneumoniae = assay: Antimicrobial activity against Klebsiella pneumoniae 1534 expressing beta-lactamase KPC-2 by agar dilution method
Procedure, shortened: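 MICs were determined by LB agar dilution following CLSI criteria, with a Steers replicator. […] Piperacillin-tazobactam was kept at an 8:1 ratio.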

Escherichia coli [10] = assay: Antimicrobial activity against Escherichia coli DH10B harboring plasmid pBC SK(+) carrying wild type beta-lactamase KPC-2 by agar dilution method; details: K-12 DH10B; procedure, shortened: as §1
Escherichia coli [11] = assay: Antimicrobial activity against Escherichia coli DH10B harboring beta-lactamase KPC-2 T237Q mutant by agar dilution method; details: K-12 DH10B; procedure, shortened: as §1
Escherichia coli [12] = assay: Antimicrobial activity against Escherichia coli DH10B harboring beta-lactamase KPC-2 T237R mutant by agar dilution method; details: K-12 DH10B; procedure, shortened: as §1
Escherichia coli [13] = assay: Antimicrobial activity against Escherichia coli DH10B harboring beta-lactamase KPC-2 T237A mutant by agar dilution method; details: K-12 DH10B; procedure, shortened: as §1
Escherichia coli [14] = assay: Antimicrobial activity against Escherichia coli DH10B harboring plasmid […] by agar dilution method; details: K-12 DH10B; procedure, shortened: as §1
Escherichia coli [15] = assay: Antimicrobial activity against Escherichia coli DH10B harboring beta-lactamase KPC-2 T237Y mutant by agar dilution method in presence of beta-lactamase inhibitor Tazobactam; details: K-12 DH10B; procedure, shortened: as §2
Escherichia coli [16] = assay: Antimicrobial activity against Escherichia coli DH10B harboring beta-lactamase KPC-2 T237Q mutant by agar dilution method in presence of beta-lactamase inhibitor Tazobactam; details: K-12 DH10B; procedure, shortened: as §2
Escherichia coli [17] = assay: Antimicrobial activity against Escherichia coli DH10B harboring beta-lactamase KPC-2 T237L mutant by agar dilution method; details: K-12 DH10B; procedure, shortened: as §1
Escherichia coli [18] = assay: Antimicrobial activity against Escherichia coli DH10B harboring beta-lactamase KPC-2 T237Y mutant by agar dilution method; details: K-12 DH10B; procedure, shortened: as §1
Escherichia coli [19] = assay: Antimicrobial activity against Escherichia coli DH10B harboring beta-lactamase KPC-2 T237E mutant by agar dilution method; details: K-12 DH10B; procedure, shortened: as §1
Escherichia coli [20] = assay: Antimicrobial activity against Escherichia coli DH10B harboring beta-lactamase KPC-2 T237F mutant by agar dilution method in presence of beta-lactamase inhibitor Tazobactam; details: K-12 DH10B; procedure, shortened: as §2
Escherichia coli [21] = assay: Antimicrobial activity against Escherichia coli DH10B harboring beta-lactamase KPC-2 T237H mutant by agar dilution method in presence of beta-lactamase inhibitor Tazobactam; details: K-12 DH10B; procedure, shortened: as §2
Escherichia coli [22] = assay: Antimicrobial activity against Escherichia coli DH10B harboring beta-lactamase KPC-2 T237G mutant by agar dilution method; details: K-12 DH10B; procedure, shortened: as §1
Escherichia coli [23] = assay: Antimicrobial activity against Escherichia coli DH10B harboring beta-lactamase KPC-2 T237K mutant by agar dilution method; details: K-12 DH10B; procedure, shortened: as §1
Escherichia coli [24] = assay: Antimicrobial activity against Escherichia coli DH10B by agar dilution method; details: K-12 DH10B; procedure, shortened: as §1
Escherichia coli [25] = assay: Antimicrobial activity against Escherichia coli DH10B harboring beta-lactamase KPC-2 T237C mutant by agar dilution method; details: K-12 DH10B; procedure, shortened: as §1
Escherichia coli [26] = assay: Antimicrobial activity against Escherichia coli DH10B harboring beta-lactamase KPC-2 T237W mutant by agar dilution method in presence of beta-lactamase inhibitor Tazobactam; details: K-12 DH10B; procedure, shortened: as §2
Escherichia coli [27] = assay: Antimicrobial activity against Escherichia coli DH10B harboring plasmid pBR322-catI carrying beta-lactamase KPC-2 by agar dilution method in presence of beta-lactamase inhibitor Tazobactam; details: K-12 DH10B
Procedure, shortened: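 LB agar dilution MIC following CLSI criteria, inoculated with a Steers replicator. Tested as piperacillin-tazobactam at a fixed 8:1 ratio.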

Escherichia coli [28] = assay: Antimicrobial activity against Escherichia coli DH10B harboring plasmid pBR322-catI carrying beta-lactamase KPC-2 by agar dilution method; details: K-12 DH10B; procedure, shortened: as §1
Escherichia coli [29] = assay: Antimicrobial activity against Escherichia coli DH10B harboring beta-lactamase KPC-2 T237M mutant by agar dilution method; details: K-12 DH10B; procedure, shortened: as §1
Escherichia coli [30] = assay: Antimicrobial activity against Escherichia coli DH10B harboring beta-lactamase KPC-2 T237N mutant by agar dilution method; details: K-12 DH10B; procedure, shortened: as §1
Escherichia coli [31] = assay: Antimicrobial activity against Escherichia coli DH10B harboring beta-lactamase KPC-2 T237G mutant by agar dilution method in presence of beta-lactamase inhibitor Sulbactam; details: K-12 DH10B
Procedure, shortened: (§3)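 LB agar dilution MICs by CLSI criteria, applied with a Steers replicator. […] Hosts were E. coli DH10B carrying pBC SK(+) with wild-type blaKPC-2 or a position 237 variant.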

Escherichia coli [32] = assay: Antimicrobial activity against Escherichia coli DH10B harboring beta-lactamase KPC-2 T237M mutant by agar dilution method in presence of beta-lactamase inhibitor clavulanic acid; details: K-12 DH10B; procedure, shortened: as §3
Escherichia coli [33] = assay: Antimicrobial activity against Escherichia coli DH10B harboring beta-lactamase KPC-2 T237Q mutant by agar dilution method in presence of beta-lactamase inhibitor clavulanic acid; details: K-12 DH10B; procedure, shortened: as §3
Escherichia coli [34] = assay: Antimicrobial activity against Escherichia coli DH10B harboring beta-lactamase KPC-2 T237N mutant by agar dilution method in presence of beta-lactamase inhibitor clavulanic acid; details: K-12 DH10B; procedure, shortened: as §3
Escherichia coli [35] = assay: Antimicrobial activity against Escherichia coli DH10B harboring plasmid pBR322-catI carrying beta-lactamase KPC-2 by agar dilution method in presence of beta-lactamase inhibitor Sulbactam; details: K-12 DH10B
Escherichia coli [36] = assay: Antimicrobial activity against Escherichia coli DH10B harboring beta-lactamase KPC-2 T237G mutant by agar dilution method in presence of beta-lactamase inhibitor clavulanic acid; details: K-12 DH10B
Procedure, shortened: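 LB agar dilution MICs per CLSI criteria, inoculated with a Steers replicator. […] Strains: E. coli DH10B alone, DH10B carrying empty pBC SK(+), or DH10B carrying pBC SK(+)-blaKPC-2 position 237 variants made by site-saturation mutagenesis and confirmed by sequencing. Plasmid selection used 20 mg/liter chloramphenicol.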

Escherichia coli [37] = assay: Antimicrobial activity against Escherichia coli DH10B harboring beta-lactamase KPC-2 T237D mutant by agar dilution method in presence of beta-lactamase inhibitor Sulbactam; details: K-12 DH10B; procedure, shortened: as §3

Structure (SMILES) | MIC (Escherichia coli [1]) [µg/mL] | MIC (Escherichia coli [2]) [µg/mL] | MIC (Escherichia coli [3]) [µg/mL] | MIC (Escherichia coli [4]) [µg/mL] | MIC (Escherichia coli [5]) [µg/mL] | MIC (Escherichia coli [6]) [µg/mL] | MIC (Escherichia coli [7]) [µg/mL] | MIC (Escherichia coli [9]) [µg/mL] | MIC (Klebsiella pneumoniae) [µg/mL] | MIC (Escherichia coli [10]) [µg/mL] | MIC (Escherichia coli [11]) [µg/mL] | MIC (Escherichia coli [12]) [µg/mL] | MIC (Escherichia coli [13]) [µg/mL] | MIC (Escherichia coli [14]) [µg/mL] | MIC (Escherichia coli [17]) [µg/mL] | MIC (Escherichia coli [18]) [µg/mL] | MIC (Escherichia coli [19]) [µg/mL] | MIC (Escherichia coli [22]) [µg/mL] | MIC (Escherichia coli [23]) [µg/mL] | MIC (Escherichia coli [24]) [µg/mL] | further results
CCN1CCN(C(=O)N[C@@H](C(=O)N[C@@H]2C(=O)N3[C@@H]2SC(C)(C)[C@@H]3C(=O)O)c2ccccc2)C(=O)C1=O [PIPERACILLIN] | 4 (≈ 7.73 µM) | 16 (≈ 30.9 µM) | 1 (≈ 1.93 µM) | 8 (≈ 15.5 µM) | 8 (≈ 15.5 µM) | 4 (≈ 7.73 µM) | 8 (≈ 15.5 µM) | 128 (≈ 247 µM) | 1020 (≈ 1980 µM) | 128 (≈ 247 µM) | 64 (≈ 124 µM) | 4 (≈ 7.73 µM) | 64 (≈ 124 µM) | 2 (≈ 3.86 µM) | 16 (≈ 30.9 µM) | 4 (≈ 7.73 µM) | 8 (≈ 15.5 µM) | 16 (≈ 30.9 µM) | 1 (≈ 1.93 µM) | 2 (≈ 3.86 µM) | MIC (Escherichia coli [8]): 0.5 µg/mL; MIC (Escherichia coli [15]): 0.5 µg/mL; MIC (Escherichia coli [16]): 4 µg/mL; MIC (Escherichia coli [20]): 0.5 µg/mL; MIC (Escherichia coli [21]): 1 µg/mL; MIC (Escherichia coli [25]): 4 µg/mL (≈ 7.73 µM); MIC (Escherichia coli [26]): 1 µg/mL; MIC (Escherichia coli [27]): 64 µg/mL; MIC (Escherichia coli [28]): 1020 µg/mL (≈ 1980 µM); MIC (Escherichia coli [29]): 32 µg/mL (≈ 61.8 µM); MIC (Escherichia coli [30]): 8 µg/mL (≈ 15.5 µM)
CC1(C)S[C@@H]2[C@H](NC(=O)[C@H](N)c3ccccc3)C(=O)N2[C@H]1C(=O)O [AMPICILLIN] | 16 (≈ 45.8 µM) | 128 (≈ 366 µM) | 1 (≈ 2.86 µM) | 64 (≈ 183 µM) | 16 (≈ 45.8 µM) | 16 (≈ 45.8 µM) | 64 (≈ 183 µM) | 512 (≈ 1470 µM) | 8190 (≈ 23400 µM) | 256 (≈ 733 µM) | 256 (≈ 733 µM) | 4 (≈ 11.4 µM) | 256 (≈ 733 µM) | 1 (≈ 2.86 µM) | 64 (≈ 183 µM) | 16 (≈ 45.8 µM) | 32 (≈ 91.6 µM) | 128 (≈ 366 µM) | 1 (≈ 2.86 µM) | 1 (≈ 2.86 µM) | MIC (Escherichia coli [31]): 16 µg/mL; MIC (Escherichia coli [32]): 8 µg/mL; MIC (Escherichia coli [33]): 8 µg/mL; MIC (Escherichia coli [34]): 4 µg/mL; MIC (Escherichia coli [25]): 4 µg/mL (≈ 11.4 µM); MIC (Escherichia coli [35]): 512 µg/mL; MIC (Escherichia coli [28]): 4100 µg/mL (≈ 11700 µM); MIC (Escherichia coli [36]): 1 µg/mL; MIC (Escherichia coli [37]): 16 µg/mL; MIC (Escherichia coli [29]): 128 µg/mL (≈ 366 µM); MIC (Escherichia coli [30]): 32 µg/mL (≈ 91.6 µM)
